Data set [1] has as its system A549. Nature of the data set: Induction of apoptosis in human A549 cells assessed as early apoptotic cells at 5 uM after 6 hrs by annexin V/propidium iodide staining-based FACS flow cytometric analysis relative to control. The format is functional. The method in brief:
(§1)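 A549 cells incubated 6 h with compound, then analysed by FACS annexin V/propidium iodide assay. Phosphatidylserine translocation to the outer membrane was taken as the early-apoptosis marker. Cells were scored as percentage dying by necrosis versus programmed cell death. Betulinic acid and maslinic acid were the reference standards.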

The next data set deals with NIH3T3. Nature of the data set: Cytotoxicity against mouse NIH/3T3 cells assessed as cell viability after 96 hrs by SRB assay. The note with it: NIH3T3, 96 h. The format is cell-based. Background: Sulforhodamine B stains cellular protein and so reports cell mass.
Data set [2] is described as follows: Cytotoxicity against human 518A2 cells assessed as cell viability after 96 hrs by SRB assay. It counts as functional, cell-based. The conditions noted are these: Homo sapiens, 518A2, 96 h.
The next data set relates to 8505C. Kind of data set: Cytotoxicity against human 8505C cells assessed as cell viability after 96 hrs by SRB assay. It counts as functional, cell-based. The conditions noted are these: Homo sapiens, 8505C, 96 h.
Data set [3] in a line: Cytotoxicity against human A253 cells assessed as cell viability after 96 hrs by SRB assay. The format is functional, cell-based. The note with it: Homo sapiens, A253, 96 h.
The subject of a further data set is A2780. Nature of the data set: Cytotoxicity against human A2780 cells assessed as cell viability after 96 hrs by SRB assay. The format is functional, cell-based. The note with it: Homo sapiens, A2780, 96 h.
The test system of data set [4] is A549. Kind of data set: Cytotoxicity against human A549 cells assessed as cell viability after 96 hrs by SRB assay. The format is functional, cell-based. The conditions noted are these: Homo sapiens, A549, 96 h.
The subject of a further data set is DLD-1. Nature of the data set: Cytotoxicity against human DLD1 cells assessed as cell viability after 96 hrs by SRB assay. The format is functional, cell-based. The conditions noted are these: Homo sapiens, DLD-1, 96 h.
The test system of another data set is MCF7. Nature of the data set: Cytotoxicity against human MCF7 cells assessed as cell viability after 96 hrs by SRB assay. The format is functional, cell-based. The conditions noted are these: Homo sapiens, MCF7, 96 h.
Data set [5] can be described thus: Cytotoxicity against human Lipo cells assessed as cell viability after 96 hrs by SRB assay. The format is functional, cell-based. The conditions noted are these: Homo sapiens, Lipo, 96 h.
The test system of another data set is SW-1736. Nature of the data set: Cytotoxicity against human SW1736 cells assessed as cell viability after 96 hrs by SRB assay. The conditions noted are these: Homo sapiens, SW-1736, 96 h. It counts as functional, cell-based.
The nature of data set [6]: Solubility of the compound in water/DMSO mixture. It counts as physicochemical. The conditions noted are these: water/DMSO mixture; read-out: solubility. The method, boiled down:
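Solubility was measured in water/DMSO (95:5, v/v) by HPLC with UV/vis detection.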

In data set [7] the test system is A549. Nature of the data set: Induction of apoptosis in human A549 cells assessed as cell shrinking by acridine orange/propidium iodide staining. The format is functional, cell-based.
Data set [8] has as its system A549. Nature of the data set: Cell cycle arrest in human A549 cells assessed as accumulation at G2/M phase by acridine orange/propidium iodide staining. It counts as functional, cell-based.
The test system of data set [9] is A549. Nature of the data set: Induction of apoptosis in human A549 cells assessed as chromatin condensation by acridine orange/propidium iodide staining. It counts as functional, cell-based.
In data set [10] the test system is A549. Nature of the data set: Induction of apoptosis in human A549 cells assessed as DNA fragmentation by DNA laddering assay. It counts as functional, cell-based. The method, boiled down: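 DNA fragmentation was checked by DNA laddering in treated human cancer cells, as an indicator of apoptotic cell death.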
In data set [11] the test system is A549. Kind of data set: Induction of apoptosis in human A549 cells assessed as membrane blebbing by acridine orange/propidium iodide staining. It counts as functional, cell-based.
Data set [12] deals with A549. Kind of data set: Induction of apoptosis in human A549 cells assessed as early apoptotic cells at 10 uM after 6 hrs by annexin V/propidium iodide staining-based FACS flow cytometric analysis relative to control. It counts as functional. The method in brief: as §1

The structures appear in SMILES notation. The source made the active and inactive calls. The calls are words filed in the database; no cut-off is given here.

Consider `C=C(C)[C@@H]1CC[C@]2([C@H](O)C#CCN3CCOCC3)CC[C@]3(C)[C@H](CC[C@@H]4[C@@]5(C)CC[C@H](OC(C)=O)C(C)(C)[C@@H]5CC[C@]43C)[C@@H]12.Cl`, for which the Activity in the data set with A549 [1] was over 90%. For the same molecule, the IC50 (commonly the concentration that inhibits the measured activity by half) was 7.2 µM in the data set with NIH3T3; 7 µM in data set [2]; 7.2 µM in the data set with 8505C; 5.2 µM in data set [3]; 4100 nM with A2780; 7.6 µM in the data set with A549 [4]. Further, the IC50 in the data set with DLD-1 was found to be 5 µM; in the data set on MCF7, 7.7 µM; in data set [5], 2400 nM; with SW-1736, 8.9 µM. Moreover, the solubility (in general, the dissolved amount per volume that the medium holds) in data set [6] was 192 µg/mL.

For `C=C(C)[C@@H]1CC[C@]2([C@@H](O)CCCN(C(C)C)C(C)C)CC[C@]3(C)[C@H](CC[C@@H]4[C@@]5(C)CC[C@H](O)C(C)(C)[C@@H]5CC[C@]43C)[C@@H]12`, the result with A549 [7], in the data set on A549 [8], in the data set with A549 [9], in the data set on A549 [10] and in the data set with A549 [11] was Active. Moreover, the Activity in the data set with A549 [12] is given as over 90%. The half-inhibitory concentration (IC50) in the data set with NIH3T3 is 1.7 µM; in data set [2], 2.1 µM; in the data set on 8505C it was 2.3 µM; in [3], 1.8 µM; in the data set with A2780, 1600 nM; in the data set with A549 [4] it was 2.2 µM. Besides, the concentration for half-maximal inhibition (IC50) in the data set on DLD-1 amounted to 2.3 µM; with MCF7, 0.7 µM; in data set [5], 2300 nM; with SW-1736, 1.7 µM.

As for `C=C(C)[C@@H]1CC[C@]2([C@@H](O)C#CCN(CCC)CCC)CC[C@]3(C)[C@H](CC[C@@H]4[C@@]5(C)CC[C@H](OC(C)=O)C(C)(C)[C@@H]5CC[C@]43C)[C@@H]12.CI`, the result with A549 [7], with A549 [8], in the data set on A549 [9], in the data set on A549 [10] and with A549 [11] was Active. For the same molecule, the Activity with A549 [12] was over 90%. Besides, the IC50 turned out to be 6.8 µM in the data set with NIH3T3; 4.6 µM in data set [2]; 4.1 µM in the data set on 8505C; 3.5 µM in [3]; 2300 nM in the data set on A2780; 4.5 µM with A549 [4]. Moreover, the half-maximal inhibitory concentration (IC50) in the data set with DLD-1 is 4.8 µM; in the data set with MCF7, 3.2 µM; in data set [5], 4300 nM; with SW-1736 it was 3.2 µM.
